Calls of active or inactive are those of the source.
Columns and labels:
HUVEC [1] = assay: Effect on KIF22 gene expression in serum-starved HUVEC after 24 hrs by microarray analysis relative to control; format: functional, Homo sapiens
How it was run: (§1)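 Confluent, serum-starved HUVEC (pooled from 3–5 donors, passage ≤4) treated with 2 μM compound or vehicle with 2.5% FBS for 6 h or 24 h. Total RNA hybridized to Illumina Human-HT12 arrays. Data were background-corrected, vst-transformed and rsn-normalized. Hits called by moderated paired t-test versus DMSO-treated cells, p < 0.05 and log2 fold change >|0.5|.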

HUVEC [2] = assay: Effect on IL10 gene expression in serum-starved HUVEC after 6 hrs by microarray analysis relative to control; format: functional, Homo sapiens; how it was run: as §1
HUVEC [3] = assay: Effect on IL10 gene expression in serum-starved HUVEC after 24 hrs by microarray analysis relative to control; format: functional, Homo sapiens; how it was run: as §1
HUVEC [4] = assay: Effect on MIR181A2HG gene expression in serum-starved HUVEC after 6 hrs by microarray analysis relative to control; format: functional, Homo sapiens
How it was run: (§2)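 Serum-starved confluent HUVEC (pooled from 3–5 donors, passage ≤4) were treated with 2 μM compound or vehicle in 2.5% FBS for 6 h or 24 h, and total RNA was isolated. Hybridization was on Illumina Human-HT12. Data were processed with bgAdjust, vst and rsn normalization. Changes versus DMSO were called by moderated paired t-test at p < 0.05 and |log2 fold change| > 0.5.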

HUVEC [5] = assay: Effect on MIR181A2HG gene expression in serum-starved HUVEC after 24 hrs by microarray analysis relative to control; format: functional, Homo sapiens; how it was run: as §2
HUVEC [6] = assay: Effect on RHOB gene expression in serum-starved HUVEC after 24 hrs by microarray analysis relative to control; format: functional, Homo sapiens
HUVEC [7] = assay: Effect on MAP1B gene expression in serum-starved HUVEC after 24 hrs by microarray analysis relative to control; format: functional, Homo sapiens; how it was run: as §2
HUVEC [8] = assay: Effect on ELMOD1 gene expression in serum-starved HUVEC after 6 hrs by microarray analysis relative to control; format: functional, Homo sapiens; how it was run: as §1
HUVEC [9] = assay: Effect on ASAP1 gene expression in serum-starved HUVEC after 6 hrs by microarray analysis relative to control; format: functional, Homo sapiens
How it was run: (§3)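 Confluent serum-starved HUVEC (primary, pooled from 3–5 donors, passage ≤4) treated with 2 μM compound or DMSO vehicle in 2.5% FBS for 6 h or 24 h. Total RNA hybridized to Illumina Human-HT12 arrays, background-corrected, vst-transformed and rsn-normalized. Differential expression versus DMSO by moderated paired t-test (p < 0.05, |log2 fold change| > 0.5).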

HUVEC [10] = assay: Effect on MVD gene expression in serum-starved HUVEC after 6 hrs by microarray analysis relative to control; format: functional, Homo sapiens; how it was run: as §2
HUVEC [11] = assay: Effect on HJURP gene expression in serum-starved HUVEC after 6 hrs by microarray analysis relative to control; format: functional, Homo sapiens
HUVEC [12] = assay: Effect on DKK1 gene expression in serum-starved HUVEC after 6 hrs by microarray analysis relative to control; format: functional, Homo sapiens; how it was run: as §3
HUVEC [13] = assay: Effect on UACA gene expression in serum-starved HUVEC after 6 hrs by microarray analysis relative to control; format: functional, Homo sapiens
HUVEC [14] = assay: Effect on ASAP1 gene expression in serum-starved HUVEC after 24 hrs by microarray analysis relative to control; format: functional, Homo sapiens
How it was run: (§4)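 Serum-starved confluent HUVEC (primary, pooled from 3–5 donors, passage ≤4) treated with 2 μM test compound or DMSO vehicle (working dilutions ≤0.1% v/v) in presence of 2.5% FBS for 6 h or 24 h; total RNA hybridized to Illumina Human-HT12 arrays; background correction, vst, rsn normalization; moderated paired t-test versus DMSO, thresholds p < 0.05 and log2 fold change >|0.5|.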

HUVEC [15] = assay: Effect on LMNB2 gene expression in serum-starved HUVEC after 6 hrs by microarray analysis relative to control; format: functional, Homo sapiens; how it was run: as §2
HUVEC [16] = assay: Effect on DBI gene expression in serum-starved HUVEC after 6 hrs by microarray analysis relative to control; format: functional, Homo sapiens; how it was run: as §4
HUVEC [17] = assay: Effect on INSIG1 gene expression in serum-starved HUVEC after 6 hrs by microarray analysis relative to control; format: functional, Homo sapiens; how it was run: as §1
HUVEC [18] = assay: Effect on CMTM7 gene expression in serum-starved HUVEC after 24 hrs by microarray analysis relative to control; format: functional, Homo sapiens; how it was run: as §3
HUVEC [19] = assay: Effect on PLK4 gene expression in serum-starved HUVEC after 6 hrs by microarray analysis relative to control; format: functional, Homo sapiens; how it was run: as §2
HUVEC [20] = assay: Effect on FUCA1 gene expression in serum-starved HUVEC after 24 hrs by microarray analysis relative to control; format: functional, Homo sapiens; how it was run: as §3
HUVEC [21] = assay: Effect on FABP4 gene expression in serum-starved HUVEC after 6 hrs by microarray analysis relative to control; format: functional, Homo sapiens; how it was run: as §3
HUVEC [22] = assay: Effect on PRR11 gene expression in serum-starved HUVEC after 6 hrs by microarray analysis relative to control; format: functional, Homo sapiens; how it was run: as §2
HUVEC [23] = assay: Effect on TM7SF2 gene expression in serum-starved HUVEC after 6 hrs by microarray analysis relative to control; format: functional, Homo sapiens
HUVEC [24] = assay: Effect on SULT1C4 gene expression in serum-starved HUVEC after 6 hrs by microarray analysis relative to control; format: functional, Homo sapiens
HUVEC [25] = assay: Effect on TMEM154 gene expression in serum-starved HUVEC after 24 hrs by microarray analysis relative to control; format: functional, Homo sapiens
HUVEC [26] = assay: Effect on SULF1 gene expression in serum-starved HUVEC after 6 hrs by microarray analysis relative to control; format: functional, Homo sapiens
HUVEC [27] = assay: Effect on RNU4ATAC gene expression in serum-starved HUVEC after 24 hrs by microarray analysis relative to control; format: functional, Homo sapiens
HUVEC [28] = assay: Effect on EIF3CL gene expression in serum-starved HUVEC after 24 hrs by microarray analysis relative to control; format: functional, Homo sapiens; how it was run: as §3
[29] = Upregulation of HMGCS1 gene expression in serum-starved HUVEC at 2 uM after 24 hrs by qRT-PCR analysis; format: functional, cell-based; conditions: Homo sapiens
HUVEC [30] = assay: Effect on ANGPTL4 gene expression in serum-starved HUVEC after 6 hrs by microarray analysis relative to control; format: functional, Homo sapiens
How it was run: (§5)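 Serum-starved confluent HUVEC treated with 2 μM compound or DMSO in 2.5% FBS for 6 h or 24 h; RNA hybridized to Illumina Human-HT12 arrays. Data background-corrected, vst-transformed and rsn-normalized. Differential probes called by moderated paired t-test (limma) at p < 0.05 and log2 fold change >|0.5| vs DMSO.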

HUVEC [31] = assay: Effect on TGFBI gene expression in serum-starved HUVEC after 24 hrs by microarray analysis relative to control; format: functional, Homo sapiens
HUVEC [32] = assay: Effect on ALDOC gene expression in serum-starved HUVEC after 6 hrs by microarray analysis relative to control; format: functional, Homo sapiens; how it was run: as §5
HUVEC [33] = assay: Effect on VCAM1 gene expression in serum-starved HUVEC after 24 hrs by microarray analysis relative to control; format: functional, Homo sapiens
HUVEC [34] = assay: Effect on SULT1C4 gene expression in serum-starved HUVEC after 24 hrs by microarray analysis relative to control; format: functional, Homo sapiens
HUVEC [35] = assay: Effect on LDLR gene expression in serum-starved HUVEC after 6 hrs by microarray analysis relative to control; format: functional, Homo sapiens; how it was run: as §2
HUVEC [36] = assay: Effect on TYMP gene expression in serum-starved HUVEC after 6 hrs by microarray analysis relative to control; format: functional, Homo sapiens
HUVEC [37] = assay: Effect on MGARP gene expression in serum-starved HUVEC after 6 hrs by microarray analysis relative to control; format: functional, Homo sapiens; how it was run: as §2
HUVEC [38] = assay: Effect on SCD gene expression in serum-starved HUVEC after 6 hrs by microarray analysis relative to control; format: functional, Homo sapiens

COc1ccc(Cn2nc(-c3ccccc3)c3cc(Nc4ccc(N5CCN(C)CC5)cc4)nc(N4CCNCC4)c32)cc1
log2FC (HUVEC [1]): -0.5297 | log2FC (HUVEC [2]): 0.4049 | log2FC (HUVEC [3]): 0.5464 | log2FC (HUVEC [4]): -0.0835 | log2FC (HUVEC [5]): 0.5287

COc1ccc(Cn2nc(-c3ccccc3)c3cc(Cl)nc(N4CCNCC4)c32)cc1
log2FC (HUVEC [6]): 0.5108 | log2FC (HUVEC [7]): -0.053 | log2FC (HUVEC [8]): -0.1337

COc1ccc(Cn2nc(-c3ccccc3)c3cc(Nc4ccc(N5CCN(C)CC5)cc4)nc(N4CCN(C)CC4)c32)cc1
fold change (FC) (HUVEC [9]): 0.6103 | fold change (FC) (HUVEC [10]): 0.3962 | fold change (FC) (HUVEC [11]): -0.1528 | fold change (FC) (HUVEC [12]): 0.1994 | fold change (FC) (HUVEC [13]): 0.2427 | fold change (FC) (HUVEC [14]): 0.1181 | fold change (FC) (HUVEC [15]): 0.1414 | fold change (FC) (HUVEC [16]): 0.0722 | fold change (FC) (HUVEC [17]): 1.0454 | fold change (FC) (HUVEC [18]): 0.5435 | fold change (FC) (HUVEC [19]): 0.1554 | fold change (FC) (HUVEC [20]): -1.0254 | fold change (FC) (HUVEC [21]): 0.3036 | log2FC (HUVEC [22]): 0.0749 | log2FC (HUVEC [23]): 0.343 | fold change (FC) (HUVEC [24]): 0.1329 | log2FC (HUVEC [25]): 0.8028 | log2FC (HUVEC [26]): 0.5151 | log2FC (HUVEC [27]): -0.0618 | fold change (FC) (HUVEC [28]): -0.1982 | Activity [29]: Active | log2FC (HUVEC [30]): -0.3836 | log2FC (HUVEC [31]): -0.9058 | fold change (FC) (HUVEC [32]): 0.067 | log2FC (HUVEC [33]): -0.7052 | log2FC (HUVEC [34]): 0.5208 | fold change (FC) (HUVEC [35]): 0.9404 | log2FC (HUVEC [36]): 0.5089 | log2FC (HUVEC [37]): -0.2938 | log2FC (HUVEC [38]): 0.7444

From ChEMBL document CHEMBL3856209, “Novel pyrazolopyridine derivatives as potential angiogenesis inhibitors: Synthesis, biological evaluation and transcriptome-based mechanistic analysis” (Eur J Med Chem, 2016)
